Assay [1] concerns LAPC4. The assay is described as follows: Androgenic activity in human LAPC4 cells expressing androgen receptor assessed as induction of cell proliferation at 0.1 uM after 3 days by MTS assay relative to control. The assay is classed as functional. The gist of the method: (§1)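 LAPC-4 (AR+) cells in RPMI-1640 with 5% dextran-coated charcoal-treated FBS to remove hormones. Triplicate cultures of 10,000 cells preincubated 24 h at 37 °C, 5% CO2. Compounds from 10^-2 M DMSO stock, diluted in medium, added for 3 days (final DMSO 0.05%; vehicle controls). Growth read by MTS. Androgenicity = % proliferation minus basal set at 100%.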
On the technique in general: Formazan colour is commonly taken as a measure of viable cells.

Assay [2] deals with LAPC4. The assay is described as follows: Androgenic activity in human LAPC4 cells expressing androgen receptor assessed as induction of cell proliferation at 1 uM after 3 days by MTS assay relative to control. In kind it is functional. The method, boiled down: as §1
Assay [3] addresses T1, 17-beta-hydroxysteroid dehydrogenase type 3 (Rattus norvegicus) (UniProt O54939).
T1 sequence (whole entry): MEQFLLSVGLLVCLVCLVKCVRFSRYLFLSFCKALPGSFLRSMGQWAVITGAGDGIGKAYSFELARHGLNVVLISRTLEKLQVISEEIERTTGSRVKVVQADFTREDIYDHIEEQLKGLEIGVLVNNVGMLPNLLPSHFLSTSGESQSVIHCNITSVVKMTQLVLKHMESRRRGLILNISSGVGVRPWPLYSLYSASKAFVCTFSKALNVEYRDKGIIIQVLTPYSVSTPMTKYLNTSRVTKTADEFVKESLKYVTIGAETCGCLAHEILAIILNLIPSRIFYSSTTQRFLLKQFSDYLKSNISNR
Briefly: Inhibition of 17beta-HSD3 in rat testes microsomes using [14C]-4-androstene-3,17-dione as substrate measured based on 33% of initial enzyme transformation at 0.1 uM after 2 hrs. Conditions: Testis. The gist of the method:
(§2)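 Rat testis microsomes: homogenate in phosphate/sucrose/EDTA buffer pH 7.5 with protease inhibitors, spun 12,500g, then pellet from 100,000g, at 4 °C. Reaction 2 h at 37 °C in 50 mM sodium phosphate pH 7.4, 20% glycerol, 1 mM EDTA, with NADPH and [14C]-Δ4-dione (50 nM). Inhibitor in DMSO. [14C]-T and substrate identified against reference steroids and quantified. Percent transformation and percent inhibition calculated.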

Assay [4] deals with T1, 17-beta-hydroxysteroid dehydrogenase type 3 (Rattus norvegicus). Briefly: Inhibition of 17beta-HSD3 in rat testes microsomes using [14C]-4-androstene-3,17-dione as substrate measured based on 33% of initial enzyme transformation at 1 uM after 2 hrs. Conditions: Testis. The gist of the method:
as §2

Assay [5] shares this target. Briefly: Inhibition of 17beta-HSD3 in rat testes microsomes using [14C]-4-androstene-3,17-dione as substrate measured based on 33% of initial enzyme transformation at 10 uM after 2 hrs. Conditions: Testis. The method, boiled down:
as §2

For assay [6] the target is unchanged. The assay is described as follows: Inhibition of 17beta-HSD3 in rat testes microsomes using [14C]-4-androstene-3,17-dione as substrate measured based on 18% of initial enzyme transformation at 0.1 uM after 2 hrs. As to conditions: Testis. The gist of the method:
as §2

The target is the same in assay [7]. Briefly: Inhibition of 17beta-HSD3 in rat testes microsomes using [14C]-4-androstene-3,17-dione as substrate measured based on 18% of initial enzyme transformation at 1 uM after 2 hrs. As to conditions: Testis. The gist of the method: as §2
Assay [8] has the same target. The assay is described as follows: Inhibition of 17beta-HSD3 in rat testes microsomes using [14C]-4-androstene-3,17-dione as substrate measured based on 4% of initial enzyme transformation at 1 uM after 2 hrs. As to conditions: Testis. The gist of the method:
as §2

For assay [9] the target is unchanged. The assay is described as follows: Inhibition of 17beta-HSD3 in rat testes microsomes using [14C]-4-androstene-3,17-dione as substrate measured based on 4% of initial enzyme transformation at 10 uM after 2 hrs. Conditions: Testis. The method, boiled down:
as §2

For assay [10] the target is unchanged. The assay is described as follows: Inhibition of 17beta-HSD3 in rat testes microsomes using [14C]-4-androstene-3,17-dione as substrate measured based on 18% of initial enzyme transformation at 0.01 uM after 2 hrs. Conditions: Testis. The method, boiled down:
as §2

Assay [11] deals with T2, 17-beta-hydroxysteroid dehydrogenase type 3 (Rattus norvegicus, UniProt O54939).
T2 sequence (O54939 whole entry): T1 sequence (whole entry)
Briefly: Inhibition of 17beta-HSD3 in rat testes microsomes using [14C]-4-androstene-3,17-dione as substrate after 2 hrs. On the set-up: species or system Testis. The method, boiled down:
as §2

As a reminder, the inhibition is the change of the read-out against control, counted positive when it falls. Higher therefore signals a strong effect. For orientation: IC50 means the concentration that gives 50% inhibition. High values mean weaker potency in that assay, low ones greater potency in that assay.

Regarding `C[C@]12CC[C@@]3(C[C@@H]1CC[C@@H]1[C@@H]2CC[C@]2(C)C(=O)CC[C@@H]12)CN(Cc1ccc(OCc2ccccc2)cc1)CC(=O)O3`, the Activity in the assay with LAPC4 [1] was 0%; in the assay on LAPC4 [2] it was 16.7%. Moreover, the inhibition turned out to be 80.4% in assay [3], 90.8% in assay [4] and 93.4% in [5].
On to `C[C@]12CC[C@@]3(C[C@@H]1CC[C@@H]1[C@@H]2CC[C@]2(C)C(=O)CC[C@@H]12)CN(Cc1ccccc1)CC(=O)O3`, for which the inhibition in assay [6] amounted to 56%; in assay [7], 89.2%; in [8] it was 90.9%; in assay [9], 95.2%; in assay [3], 80.8%; in assay [4], 91.6%. For the same compound, the values for the inhibition in assay [5] and in [10] were 94.3% and 27.2%, respectively. Moreover, the Activity is reported as 8.1% in the assay on LAPC4 [1] and 30.5% with LAPC4 [2].
As for `C[C@]12CC[C@@]3(C[C@@H]1CC[C@@H]1[C@@H]2CC[C@]2(C)C(=O)CC[C@@H]12)CN(CC(CN1CCOCC1)OC(=O)C1CCCCC1)C(=O)O3` (some centres undefined), the inhibition in [6] was found to be 51.5%; in [7], 93.1%; in [8] it was 93.9%; in [9], 97.2%. Also, the values for the Activity with LAPC4 [1] and with LAPC4 [2] were 4.8% and 9.4%, respectively.
With `C[C@]12CC[C@@]3(C[C@@H]1CC[C@@H]1[C@@H]2CC[C@]2(C)C(=O)CC[C@@H]12)CN(Cc1ccc(Br)cc1)CC(=O)O3`, the Activity in the assay with LAPC4 [1] is 21.8%; in the assay on LAPC4 [2], 45.7%. Further, the inhibition in assay [3] was 79.1%; in [4], 92.9%; in assay [5], 91.6%.
Regarding `CC(C)C[C@H]1C(=O)O[C@@]2(CC[C@@]3(C)[C@@H](CC[C@@H]4[C@@H]3CC[C@]3(C)C(=O)CC[C@@H]43)C2)CN1Cc1ccccc1`, the inhibition was 62.9% in [6], 93.1% in assay [7], 77.3% in assay [8] and 87.1% in assay [9]. In addition, the Activity in the assay on LAPC4 [1] was 8.4%; with LAPC4 [2] it was 44.2%.
On to `COC(=O)[C@@H](CC(C)C)N1C[C@]2(CC[C@@]3(C)[C@@H](CC[C@@H]4[C@@H]3CC[C@]3(C)C(=O)CC[C@@H]43)C2)OC1=O`, for which the inhibition came out at 55.4% in assay [6], 73.6% in [7], 76.9% in [8] and 67.8% in [9]. For the same compound, the Activity in the assay with LAPC4 [1] was 1.5%; with LAPC4 [2] it was 21.9%.
In turn, `C[C@]12CCC(=O)C=C1CC[C@@H]1[C@@H]2CC[C@]2(C)C(=O)CC[C@@H]12` [ANDROSTENEDIONE] returned an IC50 in [11] of 169 nM.
Turning to `C[C@]12CC[C@@]3(C[C@@H]1CC[C@@H]1[C@@H]2CC[C@]2(C)C(=O)CC[C@@H]12)CN(Cc1ccc(-c2ccccc2)cc1)CC(=O)O3`, the Activity amounted to 47.7% in the assay on LAPC4 [1] and 55.1% in the assay on LAPC4 [2]. Also, the inhibition in [3] was 81.9%; in assay [4] it was 93.1%; in assay [5] it was 95.2%.
In the case of `C[C@]12CC[C@@]3(C[C@@H]1CC[C@@H]1[C@@H]2CC[C@]2(C)C(=O)CC[C@@H]12)CN(CCc1ccc(C(F)(F)F)cc1)CC(=O)O3`, the values for the Activity in the assay on LAPC4 [1] and in the assay with LAPC4 [2] were 40.2% and 76.1%, respectively. The figures for the inhibition in [3], in assay [4] and in assay [5] were 70.7%, 92.1% and 93.3%, respectively.
As for `O=C1OC2(CCCCC2)CN[C@H]1Cc1ccccc1`, in assay [5], the inhibition came to 20.6%.
`C[C@]12CC[C@@]3(C[C@@H]1CC[C@@H]1[C@@H]2CC[C@]2(C)C(=O)CC[C@@H]12)CN(CCc1ccccc1)CC(=O)O3`: the values for the Activity with LAPC4 [1] and in the assay with LAPC4 [2] were 48.9% and 79.7%, respectively. For the same compound, the inhibition was 78.5% in assay [3], 92.2% in assay [4] and 95.2% in assay [5].
Take `O=C1OC2(CCCCC2)CN(Cc2ccccc2)[C@H]1Cc1ccccc1`: the inhibition in assay [5] is 29.2%.
For `COC(=O)[C@H](CC(C)C)N1C[C@]2(CC[C@@]3(C)[C@@H](CC[C@@H]4[C@@H]3CC[C@]3(C)C(=O)CC[C@@H]43)C2)OC1=O`, the inhibition in assay [6] turned out to be 57.6%; in assay [7], 93.6%; in assay [8] it was 82.3%; in assay [9], 88.4%. Also, the results for the Activity in the assay on LAPC4 [1] and with LAPC4 [2] were 0% and 8.4%, respectively.
As to `C[C@]12CC[C@@]3(C[C@@H]1CC[C@@H]1[C@@H]2CC[C@]2(C)C(=O)CC[C@@H]12)CN(CCCCc1ccccc1)CC(=O)O3`, the figures for the Activity in the assay with LAPC4 [1] and with LAPC4 [2] were 5.3% and 19.2%, respectively. The inhibition in assay [3] was determined as 79.9%; in assay [4], 91.1%; in assay [5], 91.3%.
As for `C[C@]12CC[C@@]3(C[C@@H]1CC[C@@H]1[C@@H]2CC[C@]2(C)C(=O)CC[C@@H]12)CN(Cc1ccc(OC(F)(F)F)cc1)CC(=O)O3`, the values for the Activity with LAPC4 [1] and with LAPC4 [2] were 45.9% and 74.9%, respectively. The figures for the inhibition in [3], in assay [4] and in assay [5] were 79%, 93.8% and 95.7%, respectively.
In assay [11], `C[C@]12CC[C@@H](O)C[C@@H]1CC[C@@H]1[C@@H]2CC[C@]2(C)C(=O)CC[C@@H]12` [ANDROSTERONE] returned an IC50 of 90 nM.
For `CC(C)C[C@@H]1NC[C@]2(CC[C@@]3(C)[C@@H](CC[C@@H]4[C@@H]3CC[C@]3(C)C(=O)CC[C@@H]43)C2)OC1=O`, the inhibition stood at 39.4% in assay [6], 84.9% in assay [7], 69.3% in assay [8] and 83.8% in [9]. Moreover, the values for the Activity with LAPC4 [1] and with LAPC4 [2] were 14.5% and 11.1%, respectively.
On to `C[C@]12CC[C@@]3(C[C@@H]1CC[C@@H]1[C@@H]2CC[C@]2(C)C(=O)CC[C@@H]12)CN(CCCc1ccccc1)CC(=O)O3`, for which the Activity was determined as 64.9% in the assay with LAPC4 [1] and 55.5% in the assay with LAPC4 [2]. Also, the inhibition was determined as 74.9% in assay [3], 90.5% in [4] and 92.3% in assay [5].
`C[C@]12CC[C@@]3(C[C@@H]1CC[C@@H]1[C@@H]2CC[C@]2(C)C(=O)CC[C@@H]12)CN(Cc1ccc(C(F)(F)F)cc1)CC(=O)O3`: the Activity turned out to be 12.3% in the assay on LAPC4 [1] and 31.7% with LAPC4 [2]. Further, the inhibition in assay [3] came to 83.4%; in [4] it was 94%; in [5] it was 91.2%.

For the origin of these results see ChEMBL document CHEMBL3603811, “Design, chemical synthesis and biological evaluation of 3-spiromorpholinone/3-spirocarbamate androsterone derivatives as inhibitors of 17β-hydroxysteroid dehydrogenase type 3” (Bioorg Med Chem, 2015).
